Test results as given in publication PMC6424611 (Journal of molecular biology, 2019).
Where no end group is shown, it is not given here. The star is where a group is joined. Biotin = O=C1N[C@H]2[C@H](CS[C@H]2CCCCC(=O)*)N1; TTDS = NCCCOCCOCCOCCCNC(=O)CCC(=O)*

Columns and labels:
SHROOM2 PDZ = assay: holdup assay; assay type: binding, human; conditions: ~4 μM PDZ
Summary of the method: (§1)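 Automated holdup against N-terminally biotinylated (TTDS linker) RSK1 725–735 peptides, unphosphorylated and phosphorylated, in triplicate. PDZome v2 clones were codon-optimized and expressed in E. coli, with soluble lysate adjusted to ~4 μM. BI is the PDZ fraction depleted from the fluid phase.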

MAGI3-2 PDZ = assay: holdup assay; assay type: binding, human; conditions: fraction of PDZ depleted; ~4 μM PDZ; biotinylated RSK1_725–735; triplicates
Summary of the method: (§2)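 Automated holdup in triplicate measured biotinylated (N-terminal TTDS linker) RSK1 725–735 peptides, unphosphorylated or phosphorylated, against E. coli-expressed PDZome v2 domains. Soluble lysate was adjusted to ~4 μM, giving 255 domains for the unphosphorylated and 252 for the phosphorylated peptide. Binding intensity (BI) is the fraction of PDZ depleted from the fluid phase. BI 0.2 was the high-confidence threshold.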

PDZD7-3 PDZ = target: T1, PDZD7-3 PDZ (Homo sapiens, UniProt Q9H5P4); assay: holdup assay; assay type: binding; conditions: ~4 μM PDZ
T1 sequence (Q9H5P4 862-934 limits assumed): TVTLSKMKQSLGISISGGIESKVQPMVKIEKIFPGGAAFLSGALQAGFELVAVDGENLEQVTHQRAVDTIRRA
Summary of the method: as §1

MAST2 PDZ = target: T2, MAST2 PDZ (Homo sapiens, UniProt Q6P0Q8); assay: holdup assay; assay type: binding; conditions: fraction of PDZ depleted; ~4 μM PDZ; biotinylated RSK1_725–735; triplicates
T2 sequence (Q6P0Q8 1104-1192 limits assumed): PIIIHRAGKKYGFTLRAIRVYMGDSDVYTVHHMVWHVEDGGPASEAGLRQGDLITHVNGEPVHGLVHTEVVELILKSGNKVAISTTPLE
Summary of the method: as §1

GRID2IP-1 PDZ = assay: holdup assay; assay type: binding, human; conditions: ~4 μM PDZ
Summary of the method: as §1

PDZRN3-1 PDZ = target: T3, PDZRN3-1 PDZ (Homo sapiens, UniProt Q9UPQ7); assay: holdup assay; assay type: binding; conditions: ~4 μM PDZ
T3 sequence (Q9UPQ7 249-339 limits assumed): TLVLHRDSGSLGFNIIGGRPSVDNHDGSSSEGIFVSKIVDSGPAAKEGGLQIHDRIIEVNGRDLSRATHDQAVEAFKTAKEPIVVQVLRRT
Summary of the method: as §1

ARHGEF12 PDZ = target: T4, ARHGEF12 PDZ (Homo sapiens, UniProt Q9NZN5); assay: holdup assay; assay type: binding; conditions: ~4 μM PDZ
T4 sequence (Q9NZN5 72-151 limits assumed): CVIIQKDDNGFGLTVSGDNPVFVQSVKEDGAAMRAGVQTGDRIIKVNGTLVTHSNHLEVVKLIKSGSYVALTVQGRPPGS
Summary of the method: as §1

MAST1 PDZ = target: T5, MAST1 PDZ (Homo sapiens, UniProt Q9Y2H9); assay: holdup assay; assay type: binding; conditions: ~4 μM PDZ
T5 sequence (Q9Y2H9 967-1055 limits assumed): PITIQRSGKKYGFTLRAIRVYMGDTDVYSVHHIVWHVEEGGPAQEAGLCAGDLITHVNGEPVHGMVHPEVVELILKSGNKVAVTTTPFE
Summary of the method: as §1

PPP1R9A PDZ = assay: holdup assay; assay type: binding, human; conditions: ~4 μM PDZ
Summary of the method: as §1

GRASP PDZ = assay: holdup assay; assay type: binding, human; conditions: ~4 μM PDZ
Summary of the method: as §1

[1] = test system: human PDZ domains (PDZome); assay: holdup assay, PDZome-binding profile; conditions: PDZome profile
Summary of the method: as §2

LAP2 PDZ = assay: holdup assay; assay type: binding, human; conditions: ~4 μM PDZ
Summary of the method: as §1

GOPC PDZ = GOPC PDZ (Homo sapiens, UniProt Q9HD26); assay: holdup assay; assay type: binding; conditions: fraction of PDZ depleted; ~4 μM PDZ; biotinylated RSK1_725–735; triplicates
SHANK3 PDZ = assay: holdup assay; assay type: binding, human; conditions: ~4 μM PDZ
Summary of the method: as §1

GORASP1 PDZ = assay: holdup assay; assay type: binding, human; conditions: ~4 μM PDZ
Summary of the method: as §1

MAGI2-2 PDZ = MAGI2-2 PDZ (Homo sapiens, UniProt Q86UL8); assay: holdup assay; assay type: binding; conditions: ~4 μM PDZ
Chain of MAGI2-2 PDZ (Q86UL8 426-510 limits assumed): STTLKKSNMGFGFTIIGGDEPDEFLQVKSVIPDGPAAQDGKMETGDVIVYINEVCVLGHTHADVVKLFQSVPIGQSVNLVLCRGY
Summary of the method: as §1

NHERF2-2 PDZ = assay: holdup assay; assay type: binding, human; conditions: ~4 μM PDZ
Summary of the method: as §1

LNX1 −3 PDZ = assay: holdup assay; assay type: binding, human; conditions: ~4 μM PDZ
Summary of the method: as §1

PARD3B-1 PDZ = target: T6, PARD3B-1 PDZ (Homo sapiens, UniProt Q8TEW8); assay: holdup assay; assay type: binding; conditions: fraction of PDZ depleted; ~4 μM PDZ; biotinylated RSK1_725–735; triplicates
T6 sequence (Q8TEW8 201-289 limits assumed): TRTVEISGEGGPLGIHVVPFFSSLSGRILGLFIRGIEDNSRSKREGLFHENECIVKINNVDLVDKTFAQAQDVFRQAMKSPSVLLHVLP
Summary of the method: as §2

SYNJ2BP PDZ = target: T7, SYNJ2BP PDZ (Homo sapiens, UniProt P57105); assay: holdup assay; assay type: binding; conditions: ~4 μM PDZ
T7 sequence (P57105 13-100 limits assumed): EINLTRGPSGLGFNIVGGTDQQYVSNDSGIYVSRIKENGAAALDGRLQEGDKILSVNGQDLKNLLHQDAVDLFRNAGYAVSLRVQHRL
Summary of the method: as §1

SCRIB-3 PDZ = assay: holdup assay, updated analysis; assay type: binding, human; conditions: weak partner; automated computational protocol
Summary of the method: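 The same triplicate holdup datasets (biotinylated RSK1 725–735, unphosphorylated and phosphorylated, vs ~4 μM PDZome lysates) were re-analysed with an updated automated computational protocol. This gave alternative BI values, reported as supplemental values alongside the conventional analysis.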

SNTG2 PDZ = target: T8, SNTG2 PDZ (Homo sapiens, UniProt Q9NY99); assay: holdup assay; assay type: binding; conditions: ~4 μM PDZ
T8 sequence (Q9NY99 73-156 limits assumed): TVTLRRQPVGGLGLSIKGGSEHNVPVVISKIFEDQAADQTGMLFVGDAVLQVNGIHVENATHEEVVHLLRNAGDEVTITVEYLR
Summary of the method: as §1

DLG4-2 PDZ = assay: holdup assay; assay type: binding, human; conditions: ~4 μM PDZ
GRID2IP-2 PDZ = GRID2IP-2 PDZ (Homo sapiens, UniProt A4D2P6); assay: holdup assay; assay type: binding; conditions: fraction of PDZ depleted; ~4 μM PDZ; biotinylated RSK1_725–735; triplicates
Chain of GRID2IP-2 PDZ (A4D2P6 279-356 limits assumed): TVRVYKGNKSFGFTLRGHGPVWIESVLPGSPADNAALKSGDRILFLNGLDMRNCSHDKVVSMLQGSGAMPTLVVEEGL
Summary of the method: as §2

MAGI1-2 PDZ = MAGI1-2 PDZ (Homo sapiens, UniProt Q96QZ7); assay: holdup assay; assay type: binding; conditions: ~4 μM PDZ
Chain of MAGI1-2 PDZ (Q96QZ7 472-554 limits assumed): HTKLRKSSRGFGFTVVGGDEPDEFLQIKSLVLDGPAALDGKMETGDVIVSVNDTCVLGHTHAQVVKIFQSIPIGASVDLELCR
Summary of the method: as §1

SNX27 PDZ = SNX27 PDZ (Homo sapiens, UniProt Q96L92); assay: holdup assay; assay type: binding; conditions: ~4 μM PDZ
[2] = fraction of PDZ depleted, biotinylated RSK1_725–735, triplicates
[3] = read-out: KD, estimated, from BI, estimated 17 μM peptide

unphosphorylated RSK1 peptide: C-terminal RSK1 PBM peptide; RSK1_725–735 (holdup, SPR), RSK1_729–735 (direct FP), RSK1_683–735 (competitive FP) ({Biotin-TTDS}-RRVRKLPSTTL)
binding intensity (BI) (SHROOM2 PDZ; [2]): 0.00 ± 0.01 | Kd (SHROOM2 PDZ; [3]): > 100 µM | binding intensity (BI) (MAGI3-2 PDZ): 0.28 ± 0.03 | binding intensity (BI) (PDZD7-3 PDZ; [2]): 0.60 ±0.03 | Kd (PDZD7-3 PDZ; [3]): 9.7 µM | binding intensity (BI) (MAST2 PDZ): 0.74 ± 0.03 | binding intensity (BI) (GRID2IP-1 PDZ; [2]): 0.06 ± 0.02 | Kd (GRID2IP-1 PDZ; [3]): > 100 µM | binding intensity (BI) (PDZRN3-1 PDZ; [2]): 0.26 ± 0.01 | Kd (PDZRN3-1 PDZ; [3]): 45.4 µM | binding intensity (BI) (ARHGEF12 PDZ; [2]): 0.77 ± 0.02 | Kd (ARHGEF12 PDZ; [3]): 4.2 µM | binding intensity (BI) (MAST1 PDZ; [2]): 0.57 ± 0.01 | Kd (MAST1 PDZ; [3]): 11.1 µM | binding intensity (BI) (PPP1R9A PDZ; [2]): 0.00 ± 0.02 | Kd (PPP1R9A PDZ; [3]): > 100 µM | binding intensity (BI) (GRASP PDZ; [2]): 0.29 ± 0.01 | Kd (GRASP PDZ; [3]): 38.8 µM | average BI [1]: 0.42 | maximal BI [1]: 0.77 | binding intensity (BI) (LAP2 PDZ; [2]): −0.02 ± 0.05 | Kd (LAP2 PDZ; [3]): > 100 µM | binding intensity (BI) (GOPC PDZ): 0.63 ± 0.05 | binding intensity (BI) (SHANK3 PDZ; [2]): 0.27 ± 0.03 | Kd (SHANK3 PDZ; [3]): 43 µM | binding intensity (BI) (GORASP1 PDZ; [2]): 0.01 ± 0.02 | Kd (GORASP1 PDZ; [3]): > 100 µM | binding intensity (BI) (MAGI2-2 PDZ; [2]): 0.42 ± 0.01 | Kd (MAGI2-2 PDZ; [3]): 21.2 µM | binding intensity (BI) (NHERF2-2 PDZ; [2]): 0.20 ± 0.04 | Kd (NHERF2-2 PDZ; [3]): 64.8 µM | binding intensity (BI) (LNX1 −3 PDZ; [2]): 0.04 ± 0.02 | Kd (LNX1 −3 PDZ; [3]): > 100 µM | binding intensity (BI) (PARD3B-1 PDZ): 0.52 ± 0.05 | binding intensity (BI) (SYNJ2BP PDZ; [2]): 0.26 ± 0.07 | Kd (SYNJ2BP PDZ; [3]): 45.4 µM | interaction partner by updated analysis (SCRIB-3 PDZ): new interaction partners | binding intensity (BI) (SNTG2 PDZ; [2]): 0.41 ± 0.02 | Kd (SNTG2 PDZ; [3]): 22.1 µM | binding intensity (BI) (DLG4-2 PDZ; [2]): 0.11 ± 0.03 | Kd (DLG4-2 PDZ; [3]): > 100 µM | binding intensity (BI) (GRID2IP-2 PDZ): 0.67 ± 0.02 | binding intensity (BI) (MAGI1-2 PDZ; [2]): 0.43 ± 0.02 | Kd (MAGI1-2 PDZ; [3]): 20.3 µM | binding intensity (BI) (SNX27 PDZ; [2]): 0.08 ± 0.07 | Kd (SNX27 PDZ; [3]): > 100 µM
